Here are results for 26 molecules from ChEMBL document CHEMBL1145272, “P2 pyridine N-oxide thrombin inhibitors: a novel peptidomimetic scaffold” (Bioorg Med Chem Lett, 2005).

The Ki is the equilibrium dissociation constant of an inhibitor or competing ligand from its target. High values mean a looser hold on the target, low ones a stronger hold on the target. As usually defined, the Cmax is the peak of the concentration-time curve. As usually defined, the half-life is how long it takes for the measured level to halve. High values mean slow decline, low ones rapid decline.

One data set deals with Prothrombin (Homo sapiens, UniProt P00734). As to the kind of experiment: Binding affinity against thrombin in human plasma. The data set is classed as cell-free.
Data set [1] is described as follows: Maximal plasma concentration in dogs after 0.95 mg/kg oral dose. The settings on record: dog. It is filed as ADME, organism-based, Canis lupus familiaris. Details: dose 0.95 mg/kg, route oral. An outline of the steps:
(§1)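 Dogs were given the compound orally at 0.65, 0.7 or 0.95 mpk, with the dose differing by compound. Plasma was sampled to obtain the maximum concentration (Cmax, μM) and the plasma half-life (t1/2, h).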

Data set [2] in a line: Half-life in dog plasma. The data set is classed as ADME, organism-based, Canis lupus familiaris. An outline of the steps: as §1
Data set [3] in a line: Maximal plasma concentration in dogs after 0.65 mg/kg oral dose. The data set is classed as ADME, organism-based, Canis lupus familiaris. Details: dose 0.65 mg/kg, route oral. The following applies: dog. Summed up:
as §1

A short description of data set [4]: Maximal plasma concentration in dogs after 0.85 mg/kg oral dose. The data set is classed as ADME, organism-based, Canis lupus familiaris. Details: dose 0.85 mg/kg, route oral. The following applies: dog.
The nature of data set [5]: Maximal plasma concentration in dogs after 0.7 mg/kg oral dose. Details: dose 0.7 mg/kg, route oral. It is filed as ADME, organism-based, Canis lupus familiaris. The settings on record: dog. Summed up: as §1

Some results are limits rather than exact numbers.

The molecule `C[C@H](NC(=O)Cc1c(Cl)ccc(NCC(F)(F)c2ccccn2)[n+]1[O-])c1cc(Cl)ccc1CN` registered a Ki at Prothrombin of 3.2 nM. The molecule further yielded a Cmax in data set [1] of 2600 nM. For the same molecule, the half-life in data set [2] was 4.5 h. At Prothrombin, `C[C@@H](NC(=O)Cc1c(Cl)ccc(NCC(F)(F)c2ccccn2)[n+]1[O-])c1cc(Cl)ccc1CN` showed a Ki of 260 nM. On Prothrombin, `NCc1ccccc1CNC(=O)Cc1c(Cl)ccc(NCC(F)(F)c2ccccn2)[n+]1[O-]` came in with a Ki of 0.4 nM. Also, the half-life in data set [2] was 1.5 h. In addition, the Cmax in data set [3] amounted to 820 nM. As to `O=C(Cc1cccc(NCC(F)(F)c2ccccn2)[n+]1[O-])NCc1cc(Cl)ccc1-n1cncn1`, the Ki at Prothrombin was determined as 1.5 nM. Still for that read-out and setting: to `O=C(Cc1cccc(NCC(F)(F)c2ccccn2)[n+]1[O-])NCc1cc(Cl)ccc1-n1cnnn1` belongs 0.14 nM; to `N#Cc1ccc(NCC(F)(F)c2ccccn2)[n+]([O-])c1CC(=O)NCc1cc(Cl)ccc1-n1cnnn1`, 0.002 nM. Still for that read-out and setting: to `N#Cc1ccc(N)[n+]([O-])c1CC(=O)NCc1cc(Cl)ccc1CN` belongs 10 nM; to `N#Cc1ccc(NCC(F)(F)c2ccccn2)[n+]([O-])c1CC(=O)NCc1cc(Cl)ccc1CN`, 0.001 nM. Still for that read-out and setting: to `N#Cc1ccc(NCC(F)(F)c2ccccn2)[n+]([O-])c1CC(O)NCc1cccc(Cl)c1` (centres undefined) belongs 0.08 nM; to `N#Cc1ccc(NCC(F)(F)c2ccccn2)[n+]([O-])c1CC(=O)NCc1ccccc1`, 150 nM. Regarding `N#Cc1ccc(NCC(F)(F)c2ccccn2)[n+]([O-])c1CC(=O)NCc1ncccc1-n1cncn1`, the affinity on Prothrombin corresponds to a Ki of 0.23 nM. Same read-out and setting: as for `N#Cc1ccc(NCC(F)(F)c2ccccn2)[n+]([O-])c1CC(=O)NCc1ncccc1F`, the figure is 1.5 nM.

The molecule `NCc1ccc(Cl)cc1CNC(=O)Cc1cccc(NCC(F)(F)c2ccccn2)[n+]1[O-]` registered a Ki on Prothrombin of 0.04 nM. Regarding `NCc1ccc(Cl)cc1CNC(=O)Cc1c(Cl)ccc(NCC(F)(F)c2ccccn2)[n+]1[O-]`, on Prothrombin, the Ki is < 0.01 nM. Still for that read-out and setting: to `O=C(Cc1c(Cl)ccc(NCC(F)(F)c2ccccn2)[n+]1[O-])NCc1ccccc1-n1cncn1` belongs 2.6 nM. `NCc1ccc(Cl)cc1C(CO)NC(=O)Cc1c(Cl)ccc(NCC(F)(F)c2ccccn2)[n+]1[O-]` (centres undefined) displayed a Cmax in data set [4] of 340 nM. For the same molecule, the Ki at Prothrombin was determined as 0.48 nM. In addition, the half-life in data set [2] is 1.5 h. For `O=C(Cc1c(Cl)ccc(NCC(F)(F)c2ccccn2)[n+]1[O-])NCc1ncccc1F`, at Prothrombin, the affinity, expressed as Ki, was 6 nM. On the same count and under the same terms, to `O=C(Cc1c(Cl)ccc(NCC(F)(F)c2ccccn2)[n+]1[O-])NCc1ncccc1-n1cncn1` belongs 2.5 nM.

Regarding `Nc1ccc(Cl)c(CC(=O)NCc2cc(Cl)ccc2-n2cnnn2)[n+]1[O-]`, at Prothrombin, the inhibition constant Ki turned out to be 140 nM. Still for that read-out and setting: to `O=C(Cc1c(Cl)ccc(NCC(F)(F)c2ccccn2)[n+]1[O-])NCc1cc(Cl)ccc1-n1cncn1` belongs 0.05 nM. Same read-out and setting: to `C[C@H](N)c1ccc(Cl)cc1CNC(=O)Cc1c(Cl)ccc(NCC(F)(F)c2ccccn2)[n+]1[O-]` belongs 20 nM.

In turn, `[O-][n+]1c(NCC(F)(F)c2ccccn2)ccc(Cl)c1CC(O)NCc1cccc(Cl)c1` (centres undefined) returned a Ki at Prothrombin of 0.42 nM. On to `N#Cc1ccc(NCC(F)(F)c2ccccn2)[n+]([O-])c1CC(O)NCc1ccccc1CN` (centres undefined), for which the Ki at Prothrombin was < 0.01 nM. As for `N#Cc1ccc(N)[n+]([O-])c1CC(=O)NCc1cc(Cl)ccc1-n1cnnn1`, the Ki at Prothrombin turned out to be 18 nM. On the same count and under the same terms, as for `NCc1ccc(Cl)cc1CNC(=O)Cc1c(Cl)ccc(N)[n+]1[O-]`, the figure is 26 nM. In the case of `C[C@@H](N)c1ccc(Cl)cc1CNC(=O)Cc1c(Cl)ccc(NCC(F)(F)c2ccccn2)[n+]1[O-]`, the affinity at Prothrombin corresponds to a Ki of 0.45 nM. Also, the concentration in data set [5] peaked (Cmax) at 100 nM. The molecule further gave a half-life in data set [2] of 2 h.
